# Reference: ChEMBL document CHEMBL3108709, “Diversity-oriented synthesis yields a new drug lead for treatment of chagas disease” (ACS Med Chem Lett, 2014)
# The source made the active and inactive calls. The rule behind the calls is not given here.
# Tests used:
# Trypanosoma cruzi [1] = assay: Trypanocidal activity against Trypanosoma cruzi CA-I/72 infected in BESM cells assessed as parasite re-emergence at 6.6 uM measured over 20 days of drug treatment; assay type: functional, organism-based
# Outline: (§1)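 T. cruzi-infected bovine embryo skeletal muscle (BESM) cells treated with varying compound concentrations for 20 or 29 days, compound refreshed every other day, then followed up to 36 days post-treatment. Trypomastigote emergence into medium checked visually daily through treatment and post-treatment phases; no re-emergence taken as trypanocidal, delayed emergence as trypanostatic.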
# Trypanosoma cruzi [2] = assay: Trypanocidal activity against Trypanosoma cruzi CA-I/72 infected in BESM cells assessed as parasite re-emergence at 6.6 uM treated for 20 days measured after 37 days; assay type: functional, organism-based; outline: as §1
# Trypanosoma cruzi [3] = assay: Antitrypanosomal activity against Trypanosoma cruzi Tulahuen infected in mouse NIH/3T3 cells assessed as multimode parasite growth inhibition after 4 days by beta-galactosidase reporter gene assay; assay type: functional, organism-based; details: NIH3T3, 96 h
# Outline: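 Recombinant Tulahuen T. cruzi stably expressing a beta-galactosidase reporter, cocultured with mouse NIH/3T3 fibroblast host cells. Compounds added to host cells before infection with parasites; growth inhibition read by reporter; IC50 in nM.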
# [4] = Plasma protein binding in human; assay type: ADME, cell-free; details: read-out: PPB (converted)
# [5] = Metabolic stability in mouse microsomes assessed as compound remaining at 1 uM after 1 hr; assay type: ADME, Microsome; details: read-out: Stability
# Outline: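 Mouse liver microsomes incubated 1 h with compound at 1 μM; result expressed as percent of compound remaining.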
# Trypanosoma cruzi [6] = assay: Antitrypanosomal activity against amastigote stage of Trypanosoma cruzi Tulahuen infected in rat L6 cells assessed as parasite growth inhibition after 96 hrs by beta-galactosidase reporter gene assay; assay type: functional, organism-based; details: L6, 96 h
# [7] = Fraction unbound in human plasma; assay type: ADME, cell-free
# [8] = Solubility of the compound in phosphate buffer saline; assay type: physicochemical
# Trypanosoma cruzi [9] = assay: Trypanocidal activity against Trypanosoma cruzi CA-I/72 infected in BESM cells assessed as parasite re-emergence at 40 nM treated for 29 days measured after 36 days; assay type: functional, organism-based; outline: as §1
# Trypanosoma cruzi [10] = assay: Trypanocidal activity against Trypanosoma cruzi CA-I/72 infected in BESM cells assessed as parasite re-emergence at 40 nM measured over 29 days of drug treatment; assay type: functional, organism-based; outline: as §1
# Trypanosoma cruzi [11] = assay: Trypanocidal activity against Trypanosoma cruzi CA-I/72 infected in BESM cells assessed as parasite re-emergence at 250 nM treated for 20 days measured after 4 days; assay type: functional, organism-based; outline: as §1
# Trypanosoma cruzi [12] = assay: Trypanocidal activity against Trypanosoma cruzi CA-I/72 infected in BESM cells assessed as parasite re-emergence at 250 nM measured over 20 days of drug treatment; assay type: functional, organism-based; outline: as §1
# Trypanosoma cruzi [13] = assay: Trypanocidal activity against Trypanosoma cruzi CA-I/72 infected in BESM cells assessed as parasite re-emergence at 740 nM treated for 20 days measured after 37 days; assay type: functional, organism-based; outline: as §1
# Trypanosoma cruzi [14] = assay: Trypanocidal activity against Trypanosoma cruzi CA-I/72 infected in BESM cells assessed as parasite re-emergence at 740 nM measured over 20 days of drug treatment; assay type: functional, organism-based; outline: as §1
# Plasma = assay: Metabolic stability in human plasma; assay type: ADME, cell-free
# Trypanosoma cruzi [15] = assay: Trypanocidal activity against Trypanosoma cruzi CA-I/72 infected in BESM cells assessed as parasite re-emergence at 370 nM measured over 29 days of drug treatment; assay type: functional, organism-based; outline: as §1
# Trypanosoma cruzi [16] = assay: Trypanocidal activity against Trypanosoma cruzi CA-I/72 infected in BESM cells assessed as parasite re-emergence at 370 nM treated for 29 days measured after 36 days; assay type: functional, organism-based; outline: as §1
compound,measurement,setting,value
O=C(Cn1ccnc1[N+](=O)[O-])NCc1ccccc1,Activity,Trypanosoma cruzi [1],Active
same,Activity,Trypanosoma cruzi [2],Active
C[C@H]1CN([C@@H](C)CO)C(=O)c2cccc(NC(=O)c3ccncc3)c2O[C@@H]1CN(C)Cc1ccc(-c2ccccc2)cc1,IC50,Trypanosoma cruzi [3],10 nM
CC(C)N1C[C@H](C)[C@@H](CN(C)Cc2ccc(Oc3ccccc3)cc2)Oc2c(NC(=O)C3CCNCC3)cccc2C1=O,IC50,Trypanosoma cruzi [3],1000 nM
C[C@H]1CN([C@@H](C)CO)C(=O)c2cccc(NC(=O)c3ccncc3)c2O[C@@H]1CN(C)Cc1ccc(F)c(F)c1,IC50,Trypanosoma cruzi [3],50 nM
C[C@H]1CN([C@@H](C)CO)C(=O)c2cccc(NC(=O)c3ccncc3)c2O[C@@H]1CN(C)Cc1ccc(Cl)cc1Cl,IC50,Trypanosoma cruzi [3],27 nM
CC(C)N1C[C@H](C)[C@@H](CN(C)Cc2ccccc2Cl)Oc2c(NC(=O)c3ccncc3)cccc2C1=O,IC50,Trypanosoma cruzi [3],45 nM
C[C@@H]1CN([C@@H](C)CO)C(=O)c2cccc(NC(=O)c3ccncc3)c2O[C@@H]1CN(C)Cc1ccc(Oc2ccccc2)cc1,fraction unbound,[4],0.05
same,"remaining at 1 h, 1 µM",[5],< 1%
same,IC50,Trypanosoma cruzi [6],670 nM
same,fraction unbound,[7],0.05
same,solubility,[8],87 µM
same,IC50,Trypanosoma cruzi [3],450 nM
C[C@H]1CN([C@@H](C)CO)C(=O)c2cccc(NC(=O)c3ccncc3)c2O[C@@H]1CN(C)Cc1ccccc1C(F)(F)F,IC50,Trypanosoma cruzi [3],34 nM
CC(C)N1C[C@H](C)[C@@H](CN(C)Cc2ccc(Cl)cc2)Oc2c(NC(=O)c3ccncc3)cccc2C1=O,IC50,Trypanosoma cruzi [6],61 nM
same,IC50,Trypanosoma cruzi [3],1 nM
C[C@H]1CN([C@@H](C)CO)C(=O)c2cccc(NC(=O)c3ccncc3)c2O[C@@H]1CN(C)Cc1ccccc1,solubility,[8],100 µM
same,IC50,Trypanosoma cruzi [3],12 nM
C[C@@H]1CN([C@@H](C)CO)C(=O)c2cccc(NC(=O)c3ccncc3)c2O[C@H]1CN(C)Cc1ccc(Oc2ccccc2)cc1,fraction unbound,[4],0.01
same,"remaining at 1 h, 1 µM",[5],2%
same,IC50,Trypanosoma cruzi [6],24 nM
same,solubility,[8],1 µM
same,Activity,Trypanosoma cruzi [9],Active
same,IC50,Trypanosoma cruzi [3],1 nM
same,Activity,Trypanosoma cruzi [10],Active
C[C@H]1CN([C@@H](C)CO)C(=O)c2cccc(NC(=O)c3ccncc3)c2O[C@@H]1CN(C)Cc1cccc(Cl)c1Cl,IC50,Trypanosoma cruzi [3],25 nM
C[C@@H]1CN([C@H](C)CO)C(=O)c2cccc(NC(=O)c3ccncc3)c2O[C@H]1CN(C)Cc1ccc(Oc2ccccc2)cc1,fraction unbound,[4],0.01
same,"remaining at 1 h, 1 µM",[5],1%
same,IC50,Trypanosoma cruzi [6],22 nM
same,solubility,[8],1 µM
same,Activity,Trypanosoma cruzi [9],Active
same,IC50,Trypanosoma cruzi [3],5 nM
same,Activity,Trypanosoma cruzi [10],Active
C[C@H]1CN([C@@H](C)CO)C(=O)c2cccc(NC(=O)c3ccncc3)c2O[C@@H]1CN(C)Cc1ccncc1,solubility,[8],100 µM
same,IC50,Trypanosoma cruzi [3],> 32000 nM
CC(C)N1C[C@H](C)[C@@H](CN(C)Cc2ccc(Oc3ccccc3)cc2)Oc2c(NC(=O)c3ccncc3)cccc2C1=O,IC50,Trypanosoma cruzi [6],288 nM
same,IC50,Trypanosoma cruzi [3],1 nM
C[C@H]1CN([C@@H](C)CO)C(=O)c2cccc(NC(=O)c3ccncc3)c2O[C@@H]1CN(C)Cc1cccc(C(F)(F)F)c1,IC50,Trypanosoma cruzi [3],1 nM
C[C@H]1CN([C@@H](C)CO)C(=O)c2cccc(NC(=O)c3ccncc3)c2O[C@H]1CN(C)Cc1ccc(Oc2ccccc2)cc1,fraction unbound,[4],0.05
same,"remaining at 1 h, 1 µM",[5],< 1%
same,IC50,Trypanosoma cruzi [6],59 nM
same,fraction unbound,[7],0.05
same,solubility,[8],93 µM
same,Activity,Trypanosoma cruzi [9],Active
same,IC50,Trypanosoma cruzi [3],23 nM
same,Activity,Trypanosoma cruzi [10],Active
C[C@@H]1CN([C@H](C)CO)C(=O)c2cccc(NC(=O)c3ccncc3)c2O[C@@H]1CN(C)Cc1ccc(Oc2ccccc2)cc1,fraction unbound,[4],0.05
same,"remaining at 1 h, 1 µM",[5],< 1%
same,IC50,Trypanosoma cruzi [6],1200 nM
same,fraction unbound,[7],0.05
same,solubility,[8],86 µM
same,IC50,Trypanosoma cruzi [3],260 nM
CC(C)N1C[C@H](C)[C@@H](CN(C)Cc2ccccc2)Oc2c(NC(=O)c3ccncc3)cccc2C1=O,IC50,Trypanosoma cruzi [3],< 1 nM
CC(C)N1C[C@H](C)[C@@H](CN(C)Cc2ccc(Oc3ccccc3)cc2)Oc2c(NC(=O)c3ccccc3)cccc2C1=O,IC50,Trypanosoma cruzi [3],500 nM
C[C@H]1CN([C@@H](C)CO)C(=O)c2cccc(NC(=O)c3ccncc3)c2O[C@@H]1CN(C)Cc1ccc(Cl)cc1,IC50,Trypanosoma cruzi [3],1 nM
Cc1ccc(CN(C)C[C@H]2Oc3c(NC(=O)c4ccncc4)cccc3C(=O)N([C@@H](C)CO)C[C@@H]2C)cc1,IC50,Trypanosoma cruzi [3],14 nM
C[C@H]1CN([C@@H](C)CO)C(=O)c2cccc(NC(=O)c3ccncc3)c2O[C@@H]1CN(C)Cc1cc(Cl)ccc1Cl,IC50,Trypanosoma cruzi [3],57 nM
COc1cccc(CN(C)C[C@H]2Oc3c(NC(=O)c4ccncc4)cccc3C(=O)N([C@@H](C)CO)C[C@@H]2C)c1,IC50,Trypanosoma cruzi [3],57 nM
C[C@H]1CN([C@@H](C)CO)C(=O)c2cccc(NC(=O)c3ccncc3)c2O[C@@H]1CN(C)Cc1ccc(Cl)c(Cl)c1,IC50,Trypanosoma cruzi [6],83 nM
same,solubility,[8],64 µM
same,IC50,Trypanosoma cruzi [3],< 1 nM
C[C@H]1CN([C@@H](C)CO)C(=O)c2cccc(NC(=O)c3ccncc3)c2O[C@@H]1CN(C)Cc1ccc(Cl)c(F)c1,IC50,Trypanosoma cruzi [3],1 nM
Cc1ccccc1CN(C)C[C@H]1Oc2c(NC(=O)c3ccncc3)cccc2C(=O)N([C@@H](C)CO)C[C@@H]1C,IC50,Trypanosoma cruzi [3],56 nM
C[C@H]1CN([C@@H](C)CO)C(=O)c2cccc(NC(=O)c3ccncc3)c2O[C@@H]1CN(C)Cc1ccccc1Cl,IC50,Trypanosoma cruzi [3],165 nM
CC(C)N1C[C@H](C)[C@@H](CN(C)Cc2ccc(Oc3ccccc3)cc2)Oc2c(NC(=O)c3cccnc3)cccc2C1=O,IC50,Trypanosoma cruzi [3],45 nM
COc1ccccc1CN(C)C[C@H]1Oc2c(NC(=O)c3ccncc3)cccc2C(=O)N([C@@H](C)CO)C[C@@H]1C,IC50,Trypanosoma cruzi [3],78 nM
C[C@H]1CN([C@@H](C)CO)C(=O)c2cccc(NC(=O)c3ccncc3)c2O[C@@H]1CN(C)Cc1ccc(Oc2ccccc2)cc1,fraction unbound,[4],0.01
same,Activity,Trypanosoma cruzi [11],inactive
same,Activity,Trypanosoma cruzi [12],inactive
same,"remaining at 1 h, 1 µM",[5],77%
same,IC50,Trypanosoma cruzi [6],16 nM
same,Activity,Trypanosoma cruzi [13],Active
same,Activity,Trypanosoma cruzi [14],Active
same,solubility,[8],1 µM
same,Activity,Trypanosoma cruzi [9],Active
same,IC50,Trypanosoma cruzi [3],1 nM
same,Activity,Trypanosoma cruzi [10],Active
C[C@H]1CN([C@@H](C)CO)C(=O)c2cccc(NC(=O)c3ccncc3)c2O[C@@H]1CN(C)Cc1cccc(Cl)c1,IC50,Trypanosoma cruzi [3],15 nM
C[C@H]1CN([C@@H](C)CO)C(=O)c2cccc(NC(=O)c3ccncc3)c2O[C@@H]1CN(C)Cc1cc(Cl)cc(Cl)c1,IC50,Trypanosoma cruzi [3],10 nM
C[C@H](CO)N1C[C@H](C)[C@H](CN(C)Cc2ccc(Oc3ccccc3)cc2)Oc2c(NC(=O)c3ccncc3)cccc2C1=O,"remaining at 1 h, 1 µM",[5],< 1%
same,IC50,Trypanosoma cruzi [6],75 nM
same,Stability,Plasma,Unstable
same,Activity,Trypanosoma cruzi [15],Active
same,solubility,[8],98 µM
same,Activity,Trypanosoma cruzi [16],Active
same,IC50,Trypanosoma cruzi [3],16 nM
C[C@H](CO)N1C[C@H](C)[C@@H](CN(C)Cc2ccc(Oc3ccccc3)cc2)Oc2c(NC(=O)c3ccncc3)cccc2C1=O,fraction unbound,[4],0.01
same,"remaining at 1 h, 1 µM",[5],70%
same,IC50,Trypanosoma cruzi [6],31 nM
same,solubility,[8],2 µM
same,IC50,Trypanosoma cruzi [3],2 nM
COc1ccc(CN(C)C[C@H]2Oc3c(NC(=O)c4ccncc4)cccc3C(=O)N([C@@H](C)CO)C[C@@H]2C)cc1,IC50,Trypanosoma cruzi [3],127 nM
CC(C)N1C[C@H](C)[C@@H](CN(C)Cc2ccc(Oc3ccccc3)cc2)Oc2c(NC(=O)c3ccccn3)cccc2C1=O,IC50,Trypanosoma cruzi [3],344 nM
C[C@H]1CN([C@@H](C)CO)C(=O)c2cccc(NC(=O)c3ccncc3)c2O[C@@H]1CN(C)Cc1c(Cl)cccc1Cl,IC50,Trypanosoma cruzi [3],445 nM
C[C@H]1CN([C@@H](C)CO)C(=O)c2cccc(NC(=O)c3ccncc3)c2O[C@@H]1CN(C)Cc1ccc(C(F)(F)F)cc1,IC50,Trypanosoma cruzi [6],422 nM
same,IC50,Trypanosoma cruzi [3],13 nM
CC(C)N1C[C@H](C)[C@@H](CN(C)Cc2cccc(Cl)c2)Oc2c(NC(=O)c3ccncc3)cccc2C1=O,IC50,Trypanosoma cruzi [3],2 nM
CC(C)N1C[C@H](C)[C@@H](CN(C)Cc2ccc(Oc3ccccc3)cc2)Oc2c(NC(=O)C3CCN(C)CC3)cccc2C1=O,IC50,Trypanosoma cruzi [3],1200 nM
Cc1cccc(CN(C)C[C@H]2Oc3c(NC(=O)c4ccncc4)cccc3C(=O)N([C@@H](C)CO)C[C@@H]2C)c1,IC50,Trypanosoma cruzi [3],1 nM
